The record followed here is ChEMBL document CHEMBL3045743, “Synthesis and herbicidal activity of isoindoline-1,3-dione substituted benzoxazinone derivatives containing a carboxylic ester group” (J Agric Food Chem, 2009).

Data set [1] in a line: (§1) Phytotoxicity against Gossypium (cotton) assessed as growth inhibition at 300 g.a.i/ha pre-emergent application measured after 15 days by greenhouse crop selectivity assay. The note with it: in vivo, 300 g.a.i/ha, read-out: GI. The class given is organism-based. Summed up: (§2)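 Pre-emergence greenhouse crop selectivity test on pot-grown plants in clay soil (pH 6.5, 1.7% organic matter, 37.5% clay, CEC 12.9 cmol/kg). Stock solutions were diluted with water and applied at 300, 150, 75 or 37.5 g a.i./ha, in triplicate. After 15 days, phytotoxicity was scored visually against untreated controls as % crop growth inhibition, averaged over the triplicates.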

A short description of data set [2]: Phytotoxicity against Triticum aestivum (wheat) assessed as growth inhibition at 37.5 g.a.i/ha pre-emergent application measured after 15 days by greenhouse crop selectivity assay. The class given is organism-based. The note with it: in vivo, 37.5 g.a.i/ha, read-out: GI. A digest of the protocol:
as §2

A short description of data set [3]: Phytotoxicity against Glycine max (soybean) assessed as growth inhibition at 300 g.a.i/ha pre-emergent application measured after 15 days by greenhouse crop selectivity assay. The note with it: in vivo, 300 g.a.i/ha, read-out: GI. It is filed as organism-based. A digest of the protocol: as §2
Data set [4] can be described thus: Phytotoxicity against Glycine max (soybean) assessed as growth inhibition at 150 g.a.i/ha pre-emergent application measured after 15 days by greenhouse crop selectivity assay. It is filed as organism-based. The note with it: in vivo, 150 g.a.i/ha, read-out: GI. Summed up: as §2
Data set [5] in a line: Phytotoxicity against Glycine max (soybean) assessed as growth inhibition at 75 g.a.i/ha pre-emergent application measured after 15 days by greenhouse crop selectivity assay. The note with it: in vivo, 75 g.a.i/ha, read-out: GI. It is filed as organism-based. Summed up:
as §2

Data set [6] deals with Oryza sativa. The data set is described as follows: Phytotoxicity against Oryza sativa (rice) assessed as growth inhibition at 75 g.a.i/ha pre-emergent application measured after 15 days by greenhouse crop selectivity assay. It is filed as organism-based, L. The note with it: in vivo, other, 360 h. Summed up: as §2
For data set [7], the system named is Oryza sativa. The data set is described as follows: Phytotoxicity against Oryza sativa (rice) assessed as growth inhibition at 37.5 g.a.i/ha pre-emergent application measured after 15 days by greenhouse crop selectivity assay. The class given is organism-based, L. The note with it: in vivo, other, 360 h. Summed up: as §2
Data set [8] relates to Triticum aestivum. The data set can be described thus: Phytotoxicity against Triticum aestivum (wheat) assessed as growth inhibition at 150 g.a.i/ha pre-emergent application measured after 15 days by greenhouse crop selectivity assay. The class given is organism-based. The note with it: in vivo, other, 360 h. A digest of the protocol:
as §2

Data set [9] has as its system Gossypium. The data set is described as §1. The class given is organism-based. The note with it: in vivo, other, 360 h. A digest of the protocol:
as §2

Take `C#CCN1C(=O)COc2cc(F)c(N3C(=O)C4=C(CCCC4)C3=O)cc21` [FLUMIOXAZIN]: the inhibition at 360 h in data set [1], in data set [2], in [3], in data set [4] and in data set [5] was above 10% in each case.
As to `COC(=O)C(C)N1C(=O)C(C)Oc2cc(F)c(N3C(=O)C4=C(CCCC4)C3=O)cc21` (stereo unspecified), in [1], the inhibition at 360 h is above 10%.
Take `CCOC(=O)C(CC)N1C(=O)C(C)Oc2cc(F)c(N3C(=O)C4=C(CCCC4)C3=O)cc21` (stereo unspecified): the “growth inhibition (GI)” value in data set [6], in data set [7], in [8] and in data set [9] was “Not Active” in each case.
Take `CCOC(=O)C(C)N1C(=O)C(C)Oc2cc(F)c(N3C(=O)C4=C(CCCC4)C3=O)cc21` (stereo unspecified): the “growth inhibition (GI)” value in [9] is recorded as “Not Active”.
